The source of these data is article PMC4203516 (Autophagy, 2014).

Assay [1] relates to autophagic vacuoles in peripheral blood mononuclear cells (PBMC). In words: Autophagic vacuole. The class given is in vivo, human. The following applies: 1 wk, 24 h or 4 h after first TEM infusion, data pooled.
The next assay deals with advanced melanoma. The following applies: temsirolimus alone, of 33 patients; cited from earlier work.
The subject of assay [2] is cutaneous melanoma metastases. In words: Autophagic vacuole accumulation in serial tumor biopsies by electron microscopy. It is filed as in vivo, human. The following applies: after 4 h of treatment with TEM, one melanoma patient. The gist of the method:
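Cutaneous melanoma metastases sampled serially by punch biopsy from patients on IV temsirolimus 25 mg weekly plus oral HCQ 1200 mg/d. Tumour was dissected on ice and fixed immediately in EM fixative (2% glutaraldehyde, as used for PBMC) before electron microscopy for autophagic vacuoles.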

Molecules are shown by their SMILES.

In the case of `CO[C@H]1C[C@@H]2CC[C@@H](C)[C@@](O)(O2)C(=O)C(=O)N2CCCC[C@H]2C(=O)O[C@H]([C@H](C)C[C@@H]2CC[C@@H](OC(=O)C(C)(CO)CO)[C@H](OC)C2)CC(=O)[C@H](C)/C=C(\C)[C@@H](O)[C@@H](OC)C(=O)[C@H](C)C[C@H](C)/C=C/C=C/C=C/1C` [TEM, temsirolimus], the “AV/cell in PBMC after TEM treatment alone” value in assay [1] was “no significant increase in AV”. Also, in the assay on advanced melanoma, the “Patients with partial response” value was 1 and the “Patients with stable disease” value is listed as 0. Also, the “AV in tumor tissue compared with baseline” value in assay [2] was “no accumulation of AV”.
